Assay results as given in ChEMBL document CHEMBL1147977, “UDP acting at P2Y6 receptors is a mediator of microglial phagocytosis” (2007).
Active and inactive are the calls of the source.

Assays:
[1] = Induction of phagocytosis in Wistar rat microglia assessed as uptake of microspheres at 100 uM after 20 mins by FACS; type: functional
Outline: (§1)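 Rat primary cultured microglia incubated with agonist for 20 min, with UDP tested at 5–1,000 μM, in the presence of fluorescent latex microspheres. Bead uptake is quantified by FACS, and results are expressed relative to uptake with 100 μM UDP alone. Values are means ± s.e.m. of about three or four experiments.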

[2] = target: P2Y purinoceptor 6 (Rattus norvegicus) (UniProt Q63371); assay: Effect on P2Y6 receptor-mediated cell motility in Wistar rat microglia at 100 uM by chemotaxis assay
Chain of P2Y purinoceptor 6 (Rattus norvegicus) (Q63371 whole entry): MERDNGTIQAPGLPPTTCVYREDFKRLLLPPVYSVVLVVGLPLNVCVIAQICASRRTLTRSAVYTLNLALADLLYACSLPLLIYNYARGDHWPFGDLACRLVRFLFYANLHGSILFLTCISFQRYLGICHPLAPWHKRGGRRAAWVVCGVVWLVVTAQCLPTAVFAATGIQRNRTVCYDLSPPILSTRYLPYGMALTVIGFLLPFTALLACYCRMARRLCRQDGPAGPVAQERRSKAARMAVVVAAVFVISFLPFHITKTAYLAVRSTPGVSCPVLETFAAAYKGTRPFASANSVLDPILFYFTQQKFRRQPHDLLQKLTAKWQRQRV
Outline: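 Chemotaxis of cultured primary rat microglia toward agonist (100 μM) assessed in a Dunn chemotaxis chamber.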

[3] = target: P2Y purinoceptor 6 (Rattus norvegicus) (UniProt Q63371); assay: Effect on P2Y6 receptor-mediated cell motility in Wistar rat microglia assessed as formation of lamellipodia-like membrane ruffles at 10 uM after 5 mins
Outline: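 Cultured primary rat microglia stimulated 5 min with agonist, then fixed, permeabilized and phalloidin-stained; lamellipodia-like membrane ruffles scored by microscopy.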

Microglia [4] = assay: Reversal of increase drug-induced phagocytosis in Wistar rat microglia assessed as uptake of microspheres by FACS in presence of MRS2578; type: functional, cell-based
Outline: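 Microglia incubated 20 min with supernatant from hippocampal neurons treated ±100 μM kainate for 1 h, with or without 1 μM antagonist; fluorescent latex bead uptake measured by flow cytometry; at least four independent experiments.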

Hippocampus [5] = assay: Reversal of drug-induced phagocytosis in Wistar rat hippocampal CA3 region assessed as increase in number of microglia at 10 mg/kg, ip in presence of MRS2578; type: functional, organism-based; parameters: dose 10 mg/kg
Outline: (§2)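 Rats given 10 mg kg⁻¹ i.p.; fluorescent microspheres injected into hippocampal CA3, antagonist injected into CA3 (antisense/mismatch oligonucleotide into third ventricle); microspheres taken up or attached by anti-Iba1-stained microglia counted by confocal microscopy; ANOVA with Scheffe test.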

Hippocampus [6] = assay: Upregulation of P2Y6 receptor mRNA signals in Wistar rat hippocampal CA3 region assessed as increase in number of microglia by in situ hybridization after 3 days; type: functional, tissue-based
Outline: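 Rats given 10 mg kg⁻¹ i.p.; 3 days later hippocampal sections probed by in situ hybridization with P2Y₆ antisense RNA probe, then stained with anti-Iba1 to identify microglia bearing receptor mRNA in CA3.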

Microglia [7] = assay: Increase in P2Y6 receptor protein expression in Wistar rat microglia; type: functional, cell-based
Outline: (§3)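 Rats given 10 mg kg⁻¹ i.p.; brain sections immunostained for P2Y₆ receptor and co-stained for microglia (OX42), astrocytes (GFAP) or neurons (NeuN) to assess colocalization.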

Hippocampus [8] = assay: Induction of neuronal loss in Wistar rat hippocampal CA3 region assessed as increase in number of microglia by immunohistochemical analysis; type: functional, tissue-based
Outline: (§4)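 Rats given 10 mg kg⁻¹ i.p.; 72 h later hippocampal sections double-stained with anti-NeuN (neurons) and anti-Iba1 (microglia) to assess CA1 and CA3 neuronal loss and microglial number.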

Hippocampus [9] = assay: Induction of phagocytosis in Wistar rat hippocampal CA3 region assessed as increase in number of microglia at 10 mg/kg, ip; type: functional, organism-based; parameters: dose 10 mg/kg; outline: as §2
Neuron [10] = assay: Increase in P2Y6 receptor protein expression in Wistar rat neurons; type: functional, cell-based; outline: as §3
Neuron [11] = assay: Increase in UTP level in Wistar rat hippocampal neuron at 100 uM after 1 hr by HPLC in presence of ARL67156
Microglia [12] = assay: Increase in phagocytosis in Wistar rat microglia assessed as uptake of microspheres by FACS; type: functional, cell-based
Outline: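 Cultured primary rat microglia incubated 20 min with fluorescent latex beads plus agonist (5–1,000 μM); bead uptake quantified by flow cytometry; three experiments.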

Astrocyte = assay: Increase in P2Y6 receptor protein expression in Wistar rat astrocytes; type: functional, cell-based; outline: as §3
Neuron [13] = assay: Increase in UTP level in Wistar rat hippocampal neuron at 10 mg/kg, ip by microdialysis; type: functional, organism-based; parameters: dose 10 mg/kg; details: Hippocampus, TDE = time-dependent effect
Rattus norvegicus = assay: Increase in P2Y6 receptor protein expression in Wistar rat brain at 10 mg/kg, ip after 72 hrs by Western blotting; type: functional, organism-based; parameters: dose 10 mg/kg
Outline: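 Rats given 10 mg kg⁻¹ i.p. (saline-injected controls); brains removed 72 h later and hippocampal P2Y₆ receptor protein quantified by western blot; 8 control and 7 treated experiments.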

Neuron [14] = assay: Induction of neuronal loss in Wistar rat neurons at 10 mg/kg, ip after 2-3 days; type: functional, organism-based; parameters: dose 10 mg/kg
Hippocampus [15] = assay: Induction of neuronal loss in Wistar rat hippocampal CA1 region assessed as increase in number of microglia by immunohistochemical analysis; type: functional, tissue-based; outline: as §4
[16] = target: P2Y purinoceptor 6 (Rattus norvegicus) (UniProt Q63371); assay: Activity at P2Y6 receptor in Wistar rat microglia assessed as inhibition of intracellular calcium concentration at 100 uM after 300 secs by ratiometric fura-2 fluorescence method in presence of U73122; type: functional, cell-based
Outline: (§5)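 Cultured rat primary microglia. Intracellular Ca2+ measured as the change in the 340/380 nm Fura-2 fluorescence ratio after stimulation with 100 μM UDP, alone or with inhibitors. The maximal UDP-alone response is the control, and responses are expressed as percent of control. Values are means ± s.e.m. of 24–36 cells from at least three independent experiments.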

Microglia [17] = assay: Effect on formation of filopodia-like protrusions in Wistar rat microglia at 100 uM after 5 mins; type: functional, cell-based
Outline: (§6)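 Rat primary cultured microglia stimulated for 5 min with 100 μM UDP or 10 μM ATP, then fixed, permeabilized and stained with phalloidin. Membrane ruffles and other actin structures are assessed by microscopy.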

[18] = target: P2Y purinoceptor 6 (Rattus norvegicus) (UniProt Q63371); assay: Activity at P2Y6 receptor in Wistar rat microglia assessed as inhibition of intracellular calcium concentration at 100 uM after 600 secs by ratiometric fura-2 fluorescence method in presence of thapsigargin; type: functional, cell-based; outline: as §5
[19] = target: P2Y purinoceptor 6 (Rattus norvegicus) (UniProt Q63371); assay: Activity at P2Y6 receptor in Wistar rat microglia assessed as inhibition of intracellular calcium concentration at 100 uM in presence of suramin by ratiometric fura-2 fluorescence method; type: functional, cell-based; outline: as §5
Microglia [20] = assay: Effect on formation of phagosome-like vacuoles in Wistar rat microglia at 100 uM after 5 mins; type: functional, cell-based; outline: as §6
Microglia [21] = assay: Reversal of drug-induced phagocytosis in Wistar rat microglia at 100 uM in presence of U73122; type: functional, cell-based
Outline: (§7)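 Rat primary cultured microglia stimulated with 100 μM UDP, with or without reactive blue 2 (30–100 μM), suramin (300 μM), MRS2578 (0.01–3 μM), thapsigargin (1 μM), staurosporine (5 μM) or U73122 (10 μM). Uptake of fluorescent latex microspheres during the 20-min incubation is quantified by FACS. Values are means ± s.e.m.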

Microglia [22] = assay: Reversal of drug-induced of phagocytosis in Wistar rat microglia at 100 uM in presence of suramin; type: functional; outline: as §7
Microglia [23] = assay: Reversal of drug-induced of phagocytosis in Wistar rat microglia at 100 uM in presence of reactive blue 2; type: functional; outline: as §7
[24] = target: P2Y purinoceptor 6 (Rattus norvegicus) (UniProt Q63371); assay: Activity at P2Y6 receptor in Wistar rat microglia assessed as inhibition of intracellular calcium concentration at 100 uM after 600 secs by ratiometric fura-2 fluorescence method in presence of xestospongin C; type: functional, cell-based; outline: as §5
[25] = target: P2Y purinoceptor 6 (Rattus norvegicus) (UniProt Q63371); assay: Agonist activity at P2Y6 receptor in Wistar rat microglia assessed as increase in intracellular calcium concentration by ratiometric fura-2 fluorescence method; type: functional, cell-based
Outline: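 Rat primary cultured microglia loaded with Fura-2. The rise in [Ca2+]i is read as the change in the 340/380 nm fluorescence ratio. UDP is applied over a concentration range, and the fraction of responding cells is also scored.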

[26] = target: P2Y purinoceptor 6 (Rattus norvegicus) (UniProt Q63371); assay: Effect on P2Y6 receptor-mediated cell motility in Wistar rat microglia assessed as formation of lamellipodia-like membrane ruffles at 100 uM after 5 mins; outline: as §6
Microglia [27] = assay: Effect on formation of phagocytotic cup in Wistar rat microglia at 100 uM after 5 mins; type: functional, cell-based; outline: as §6
[28] = target: P2Y purinoceptor 6 (Rattus norvegicus) (UniProt Q63371); assay: Activity at P2Y6 receptor in Wistar rat microglia assessed as inhibition of intracellular calcium concentration at 100 uM by ratiometric fura-2 fluorescence method in presence of MRS2578; type: functional, cell-based; outline: as §5
Microglia [29] = assay: Reversal of drug-induced phagocytosis in Wistar rat microglia at 100 uM in presence of thapsigargin; type: functional, cell-based; outline: as §7
Microglia [30] = assay: Effect on formation of F-actin aggregation in Wistar rat microglia at 100 uM after 5 mins; type: functional, cell-based; outline: as §6
Microglia [31] = assay: Reversal of drug-induced phagocytosis in Wistar rat microglia at 100 uM in presence of staurosporine; type: functional, cell-based; outline: as §7
[32] = target: P2Y purinoceptor 6 (Rattus norvegicus) (UniProt Q63371); assay: Activity at P2Y6 receptor in Wistar rat microglia assessed as inhibition of intracellular calcium concentration at 100 uM by ratiometric fura-2 fluorescence method in presence of reactive blue 2; type: functional, cell-based; outline: as §5
Microglia [33] = assay: Reversal of drug-induced phagocytosis in Wistar rat microglia at 100 uM in presence of MRS2578; type: functional; outline: as §7
Microglia [34] = assay: Induction of phagocytosis in Wistar rat microglia assessed as uptake of microspheres after 20 mins by FACS; type: functional, cell-based; outline: as §1
[35] = target: T1, Cysteinyl leukotriene receptor 1 (Rattus norvegicus) (UniProt Q924T8); assay: Agonist activity at CysLT1 receptor in Wistar rat microglia assessed as increase in intracellular calcium concentration at 30 uM by ratiometric fura-2 fluorescence method; type: functional, cell-based
T1 sequence (whole entry): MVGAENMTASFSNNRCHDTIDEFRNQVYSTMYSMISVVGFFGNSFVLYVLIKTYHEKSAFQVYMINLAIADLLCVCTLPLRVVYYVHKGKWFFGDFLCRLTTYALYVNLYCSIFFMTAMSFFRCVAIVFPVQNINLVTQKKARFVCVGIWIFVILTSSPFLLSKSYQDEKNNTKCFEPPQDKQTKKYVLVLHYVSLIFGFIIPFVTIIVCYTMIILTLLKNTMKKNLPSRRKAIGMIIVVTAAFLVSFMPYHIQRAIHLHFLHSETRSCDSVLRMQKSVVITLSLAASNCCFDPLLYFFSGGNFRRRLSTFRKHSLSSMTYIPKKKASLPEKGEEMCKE

Measured: Activity

Nc1nc2c(ncn2[C@@H]2O[C@H](COP(=O)(O)OP(=O)(O)O)[C@@H](O)[C@H]2O)c(=O)[nH]1
49.7%: [1]

Nc1ncnc2c1ncn2[C@@H]1O[C@H](COP(=O)(O)OP(=O)(O)OP(=O)(O)O)[C@@H](O)[C@H]1O
active: [2] | [3]

Nc1ncnc2c1ncn2[C@@H]1O[C@H](COP(=O)(O)OP(=O)(O)O)[C@@H](O)[C@H]1O [ADENOSINE DIPHOSPHATE]
0.3%: [1]

C=C(C)[C@H]1CN[C@H](C(=O)O)[C@H]1CC(=O)O [KAINIC ACID]
10.5 µM: Neuron [11]
active: Microglia [4] | Hippocampus [5] | Hippocampus [6] | Microglia [7] | Hippocampus [8] | Hippocampus [9] | Microglia [12] | Neuron [13] tde | Rattus norvegicus | Neuron [14] | Hippocampus [15]
inactive: Neuron [10] | Astrocyte

O=c1ccn([C@@H]2O[C@H](COP(=O)(O)OP(=O)(O)O)[C@@H](O)[C@H]2O)c(=O)[nH]1
active: [16] | Microglia [17] | [18] | [19] | Microglia [20] | Microglia [21] | Microglia [22] | Microglia [23] | [24] | [25] Dose-dependent effect | Microglia [27] | [28] | Microglia [29] | Microglia [30] | Microglia [31] | [32] | Microglia [33] | Microglia [34] Dose-dependent effect | [35]
inactive: [2] | [26]
